Experimental data published in ChEMBL document CHEMBL1156256, “Poly(ethylene glycol) (PEG-400) as an alternative reaction solvent for the synthesis of some new 1-(4-(4'-chlorophenyl)-2-thiazolyl)-3-aryl-5-(2-butyl-4-chloro-1H-imidazol-5yl)-2-pyrazolines and their in vitro antimicrobial evaluation” (2010).
Values after ≈ are worked out from the molar mass of the structure shown.

Columns and labels:
Staphylococcus aureus = assay: Antibacterial activity against Staphylococcus aureus MTCC 96 after 24 hrs by agar diffusion method; format: functional; details: for MIC: Staphylococcus aureus, MTCC 96, 24 h
Summary of the method: (§1)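 Agar well diffusion following NCCLS. Bacteria kept on nutrient agar slants at 37 ± 0.5 °C for 24 h. Nutrient agar plates seeded with 0.1 mL of culture suspension in 0.85% sterile saline (10⁵ CFU/mL). Plates incubated at 37 ± 0.5 °C for 24 h. Zone of inhibition recorded in mm, and MIC noted. 1% DMSO used as control.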

Escherichia coli = assay: Antibacterial activity against Escherichia coli MTCC 2939 after 24 hrs by agar diffusion method; format: functional; details: for MIC: Escherichia coli, MTCC 2939, 24 h; summary of the method: as §1
Fusarium verticillioides = assay: Antifungal activity against Fusarium moniliforme MTCC 156 after 24 to 48 hrs by agar diffusion method; format: functional; details: for MIC: Fusarium verticillioides, MTCC 156
Summary of the method: (§2)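 Fungi grown on potato dextrose agar slants at 27 ± 0.2 °C for 24–48 h until sporulation. Spores suspended in sterile water with 1% Tween-80 and counted by haemocytometer (10⁶ CFU/mL). 0.1 mL spread on 2% agar PDA plates and held at 27 °C for 12 h. Wells then received 0.1 mL of compound at graded concentrations for MIC. Plates refrigerated 20 min for diffusion, then incubated at 27 ± 0.2 °C for […]. Zone read in mm. 1% DMSO used as control.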

Salmonella enterica = assay: Antibacterial activity against Salmonella typhi MTCC 98 after 24 hrs by agar diffusion method; format: functional, Salmonella enterica subsp. enterica serovar Typhi; details: for MIC: Salmonella enterica, MTCC 98, 24 h
Summary of the method: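 NCCLS agar diffusion. Strain kept on nutrient agar slant at 37 ± 0.5 °C for 24 h. Nutrient agar plates seeded with 0.1 mL of a 10⁵ CFU/mL suspension in sterile 0.85% saline. Plates incubated at 37 ± 0.5 °C for 24 h. Read-out: zone of inhibition (mm) and MIC.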

Candida albicans = assay: Antifungal activity against Candida albicans MTCC 183 after 24 to 48 hrs by agar diffusion method; format: functional; details: for MIC: Candida albicans, MTCC 183; summary of the method: as §2
Aspergillus niger = assay: Antifungal activity against Aspergillus niger MTCC 281 after 24 to 48 hrs by agar diffusion method; format: functional; details: for MIC: Aspergillus niger, MTCC 281; summary of the method: as §2
Penicillium chrysogenum = assay: Antifungal activity against Penicillium chrysogenum MTCC 160 after 24 to 48 hrs by agar diffusion method; format: functional; details: for MIC: Penicillium chrysogenum, MTCC 160; summary of the method: as §2
Bacillus subtilis = assay: Antibacterial activity against Bacillus subtilis MTCC 441 after 24 hrs by agar diffusion method; format: functional; details: for MIC: Bacillus subtilis, MTCC 441, 24 h; summary of the method: as §1
Trichoderma viride = assay: Antifungal activity against Trichoderma viride MTCC 167 after 24 to 48 hrs by agar diffusion method; format: functional; details: for MIC: Trichoderma viride, MTCC 167; summary of the method: as §2

Structure (SMILES) | inhibition zone (IZ) (Staphylococcus aureus) [mm] | MIC (Staphylococcus aureus) [µg/mL] | inhibition zone (IZ) (Escherichia coli) [mm] | MIC (Escherichia coli) [µg/mL] | inhibition zone (IZ) (Fusarium verticillioides) [mm] | MIC (Fusarium verticillioides) [µg/mL] | inhibition zone (IZ) (Salmonella enterica) [mm] | MIC (Salmonella enterica) [µg/mL] | inhibition zone (IZ) (Candida albicans) [mm] | MIC (Candida albicans) [µg/mL] | inhibition zone (IZ) (Aspergillus niger) [mm] | MIC (Aspergillus niger) [µg/mL] | inhibition zone (IZ) (Penicillium chrysogenum) [mm] | MIC (Penicillium chrysogenum) [µg/mL] | inhibition zone (IZ) (Bacillus subtilis) [mm] | MIC (Bacillus subtilis) [µg/mL] | inhibition zone (IZ) (Trichoderma viride) [mm] | MIC (Trichoderma viride) [µg/mL]
CCCCc1nc(Cl)c(C2CC(c3cc(Cl)cc(I)c3O)=NN2c2nc(-c3ccc(Cl)cc3)cs2)[nH]1 (stereo not given) | 18 | 25 (≈ 37.2 µM) | 20 | 25 (≈ 37.2 µM) | 12 | 25 (≈ 37.2 µM) | 16 | 25 (≈ 37.2 µM) | 15 | 25 (≈ 37.2 µM) | 15 | 25 (≈ 37.2 µM) | 14 | 25 (≈ 37.2 µM) | 21 | 25 (≈ 37.2 µM) | 16 | 25 (≈ 37.2 µM)
CCCCc1nc(Cl)c(C2CC(c3ccc(N)cc3)=NN2c2nc(-c3ccc(Cl)cc3)cs2)[nH]1 (stereo not given) | 10 | 50 (≈ 97.8 µM) | 12 | 50 (≈ 97.8 µM) | – | > 100 | – | > 100 | – | > 100 | 14 | 25 (≈ 48.9 µM) | 10 | 50 (≈ 97.8 µM) | 8 | 50 (≈ 97.8 µM) | 12 | 50 (≈ 97.8 µM)
CCCCc1nc(Cl)c(C2CC(c3ccccc3O)=NN2c2nc(-c3ccc(Cl)cc3)cs2)[nH]1 (stereo not given) | 13 | 50 (≈ 97.6 µM) | 15 | 50 (≈ 97.6 µM) | 13 | 25 (≈ 48.8 µM) | 10 | 50 (≈ 97.6 µM) | 15 | 25 (≈ 48.8 µM) | 14 | 25 (≈ 48.8 µM) | 14 | 25 (≈ 48.8 µM) | 16 | 50 (≈ 97.6 µM) | 16 | 25 (≈ 48.8 µM)
CCCCc1nc(Cl)c(C2CC(c3cc(C)ccc3O)=NN2c2nc(-c3ccc(Cl)cc3)cs2)[nH]1 (stereo not given) | – | > 100 | 11 | 50 (≈ 95 µM) | 11 | 50 (≈ 95 µM) | – | > 100 | 10 | 50 (≈ 95 µM) | 12 | 50 (≈ 95 µM) | – | > 100 | 12 | 50 (≈ 95 µM) | 8 | 50 (≈ 95 µM)
CCCCc1nc(Cl)c(C2CC(c3cc(Cl)c(C)cc3O)=NN2c2nc(-c3ccc(Cl)cc3)cs2)[nH]1 (stereo not given) | 12 | 50 (≈ 89.1 µM) | 14 | 50 (≈ 89.1 µM) | 11 | 50 (≈ 89.1 µM) | 9 | 50 (≈ 89.1 µM) | – | > 100 | 12 | 50 (≈ 89.1 µM) | 13 | 25 (≈ 44.6 µM) | – | > 100 | 14 | 25 (≈ 44.6 µM)
CCCCc1nc(Cl)c(C2CC(c3cc(Cl)c(C)c(I)c3O)=NN2c2nc(-c3ccc(Cl)cc3)cs2)[nH]1 (stereo not given) | 14 | 50 (≈ 72.8 µM) | 18 | 25 (≈ 36.4 µM) | 14 | 25 (≈ 36.4 µM) | 16 | 25 (≈ 36.4 µM) | 13 | 25 (≈ 36.4 µM) | 14 | 25 (≈ 36.4 µM) | 15 | 25 (≈ 36.4 µM) | 19 | 25 (≈ 36.4 µM) | 12 | 25 (≈ 36.4 µM)
